Bioassay records (PubChem)
PMI act satM6P: PMI (human) activation, high substrate; coupled PMI enzyme assay, resazurin fluorescence, 20 min; active compounds read high; 1 = untreated enzyme, 0 = substrate-free blank; P34949; activation factor at 20 µM; 190,000 compounds, 0.34% hits;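 active = activation factor of 2 or more at 20 µM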
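Test system: human phosphomannose isomerase with PGI, G6PDH, diaphorase coupling enzymes; amount: 15 ng/mL PMI; incubation: enzyme reaction with compound 20 min at room temperature; technique: resorufin fluorescence (Ex 544/Em 590 nm) from resazurin via diaphorase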
WT yeast gro inh: growth inhibition of WT yeast, mitochondrial fusion screen; 190,000 compounds, 2.1% hits; mitochondrial fusion phenotypic screen, WT strain; inhibition, % at 10 µM; in the data active = inhibition above about 58%; tested in S. cerevisiae
Rad51 HR inh: Rad51 (human) homologous recombination inhibition; hRad51 DNA strand exchange, fluorescence dequenching; inhibition, % at 10 µM; AID 1385; 200,000 compounds, 0.085% hits; Q06609;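 active = inhibition above 40% at the single screening dose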;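 also: 0% = DMSO control wells and 100% = blanks with heterologous ssDNA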
Target sequence (Q06609 whole entry, looked up): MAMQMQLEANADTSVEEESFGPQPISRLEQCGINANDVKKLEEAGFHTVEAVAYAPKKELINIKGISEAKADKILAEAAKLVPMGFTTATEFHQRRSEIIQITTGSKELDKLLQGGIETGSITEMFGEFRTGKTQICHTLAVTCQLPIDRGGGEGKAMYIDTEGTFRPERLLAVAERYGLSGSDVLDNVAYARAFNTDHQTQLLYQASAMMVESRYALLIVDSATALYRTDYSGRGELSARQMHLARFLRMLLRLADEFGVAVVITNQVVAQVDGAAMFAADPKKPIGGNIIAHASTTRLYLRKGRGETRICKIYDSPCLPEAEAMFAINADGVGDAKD
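material = hRad51 filaments on single-stranded DNA | reagent = Donor/quencher-labelled 47-bp dsDNA substrate | compound = 10 µM final, single point | schedule = strand-exchange reaction 15 min at room temperature | measured by = fluorescein emission 520 nm, excitation 485 nm | read-out basis = % inhibition versus plate control and blank means | benchmarks = plate controls and plate blanks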
PMI activator: activators of human phosphomannose isomerase; P34949; purified human PMI, coupled resazurin fluorescence, 20 min; active compounds read high; 1 = vehicle control, 0 substrate-free wells; activation factor at 20 µM; 190,000 compounds, 0.005% hits; AID 1214;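 active = activation factor of 2 or more at 20 µM, relative to plate controls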
m-calpain inh: blocks pig calpain II enzyme activity; purified calpain II, fluorogenic peptide substrate, 30 min; inhibition, % at 16 µM; 220,000 compounds, 0.37% hits;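 active = inhibition above about 50%, limit read from the data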
Lmaj promast: reduces viability of Leishmania major promastigotes; resazurin fluorescence viability; inhibition, % at 10 µM; 200,000 compounds, 9% hits; AID 1063; in the data active = inhibition above about 50%;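 also: promastigotes grown with compound for 44 hours at 28 °C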
* = called active by the depositor; x = not tested or not shown. In the library only some 9.8% were active in any assay of this set; here they are far more common.

SMILES	PMI act satM6P	WT yeast gro inh	Rad51 HR inh	PMI activator	m-calpain inh	Lmaj promast
CCOc1ccc(N2C(=O)C(CC(=O)Nc3ccc(F)cc3)N(Cc3ccccn3)C2=S)cc1 (centres undefined)	0.9	-6.9	10.2	0.9	-70.8	67.8*
CCCC(=O)Nc1nnc(SCC)s1	1	-9.4	16.8	1	5.9	69.8*
COc1ccc([N+](=O)[O-])cc1/C=N/NC(=O)CNC(=O)C(c1ccccc1)c1ccccc1	0.9	18.7	-1.5	0.9	-17.0	-1.2
CC(=O)Nc1ccc(S(=O)(=O)Oc2ccc(/C=C3\SC(N)=NC3=O)cc2)cc1	0.9	-4.8	-112.6	0.9	-44.4	2.0
CC(CNCc1ccc2c(c1)OCO2)NCc1ccc2c(c1)OCO2 (centres undefined)	0.9	15.1	8.7	0.9	-11.7	92.8*
Cn1nnc2cc(C(=O)Nc3ccc4ccccc4c3)ccc21	1	0.2	-3.7	1	-65.2	-6.9
O=[N+]([O-])c1ccc(COc2ncnc3ccccc23)cc1	0.9	-7.6	-0.4	1	-6.0	-5.9
Cc1nn(-c2ccccc2)c(C)c1C(=O)OCC(=O)N1c2ccccc2NC(=O)C1(C)C	1	-5.1	-5.9	1	23.2	87.8*
CC1CCCCC1NC(=O)c1cn(C)c2ccc(S(=O)(=O)N3CCCC3)cc2c1=O (centres undefined)	1	12.0	-4.3	1	-39.9	37.0
O=c1cc(N2CCCCCC2)[nH]c(=O)n1-c1ccccc1Cl	1.1	-16.8	-10.9	1.1	-11.5	-3.6
CCn1c(SCc2ccccc2)nnc1-c1cccnc1	x	-20.1	-2.0	x	-23.7	0.0
CC1C/C(=C\c2cccnc2)C(=O)/C(=C/c2cccnc2)C1 (centres undefined)	1	55.4	6.8	0.9	-9.3	100.3*
Cc1ccc(NC(=O)COC(=O)CNC(=O)c2ccco2)cc1	0.9	-20.0	-4.2	0.9	-9.5	-1.3
O=C(N/N=C/c1cn(-c2cccs2)nc1-c1ccccc1)c1ccccc1O	1.1	60.1*	-7.5	1.1	-33.2	99.4*
Nc1nnc(SCC(=O)OCC(=O)c2ccccc2Br)s1	1.1	-12.1	-0.8	1.2	1.9	-4.4
COc1ccc(Nc2ccc3c(c2)=NC2(CCCCC2)[N+]=3[O-])cc1	0.3	30.1	0.0	0.2	28.2	100.6*
CCO[C@H]1OC(C(=O)Nc2ccccc2)=C[C@@H](c2cn(C(C)=O)c3ccccc23)[C@@H]1CCCO	1	55.1	-8.8	0.9	-28.6	38.7
COC(=O)c1cnn(-c2ccccc2)c1-n1cccc1C=O	0.9	-11.1	3.8	0.9	-6.2	-1.4
O=C(O/N=C\c1ccc(N2CCCCC2)c([N+](=O)[O-])c1)c1ccc(Cl)cc1Cl	0.9	-17.3	x	0.9	23.4	1.0
CCCC(=O)NC(c1ccco1)c1c(O)ccc2ccccc12 (centres undefined)	0.7	-9.2	-1.2	0.6	-30.4	56.7*
Cc1nnc2sc(SCc3ccccc3)nn2c1=O	1.1	-26.9	-8.5	1	15.1	-5.0
O=C(CSc1ncnc2ccccc12)NCC(=O)c1ccccc1	1.1	-64.2	25.2	1	-33.2	3.5
CC1CC(C)C[N+](=C2C=C(N3CCCC3)CC(C)(C)C2)C1 (centres undefined)	0.9	5.8	6.7	0.7	-1.6	100.1*
Cc1cc(N/N=C/c2ccncc2)c([N+](=O)[O-])cc1[N+](=O)[O-]	x	x	8.2	x	-12.4	x
O=C(CCc1ccccc1)Nc1nnc(-c2ccc3c(c2)CCCC3)o1	1	65.9*	-3.4	1	11.5	11.8
SMILES	PMI act satM6P	WT yeast gro inh	Rad51 HR inh	PMI activator	m-calpain inh	Lmaj promast
CCCCC1CCC(C(=O)OCC(=O)Nc2ccc(S(N)(=O)=O)cc2)CC1 (centres undefined)	0.9	-21.7	5.0	0.9	1.0	52.0*
Cc1nn2c(COc3ccc(NC(=O)c4ccccc4Cl)cc3)nnc2c2ccccc12	1	8.6	2.1	1	-46.4	3.0
Cc1ccc(C)c(OCC(=O)Nc2ccc3c(c2)OCO3)c1	0.8	-2.9	x	0.8	-39.4	81.5*
OCC1(Cc2ccccc2)CCN(C2CCN(c3ccc(F)c(F)c3)CC2)CC1	x	-23.5	-3.9	x	-28.8	98.1*
CN(C)C(=O)c1ccc(NC(=O)COc2ccc([N+](=O)[O-])cc2)cc1	1	3.4	2.1	1	-18.8	-10.4
COc1cc2c(cc1OC)CN(CC(=O)NC(=O)NC1CCCCC1)CC2	0.9	10.4	14.7	1	-115.7	0.3
Cc1ccc(NC(=S)NC2CC3CCCC(C2)N3Cc2ccco2)cc1 (centres undefined)	1	7.8	-5.0	1.1	30.3	90.5*
CCOC(=O)c1ccc(NC(=O)Nc2ccc(F)cc2)cc1	1	14.3	-7.7	1	-4.2	96.0*
Cc1ccc(/C=C/C(=O)c2ccccc(=O)c2O)cc1C	1.4	-19.6	-13.9	1.2	-3.8	97.2*
CCCNC(=O)c1nnsc1S(=O)c1ccc(Cl)cc1 (centres undefined)	1.2	85.5	4.0	1.1	0.5	100.4*
FC(F)(F)c1ccc(Oc2ccc3ccccc3c2Br)nc1	0.9	81.4*	-8.2	0.9	12.9	-3.9
CCOC(=O)C(Cc1ccccc1)c1ccnc2nc(N)nn12 (centres undefined)	1.1	6.4	-3.9	1.1	-87.0	-6.2
CCc1ccc(NC(=S)N(Cc2ccccc2)Cc2ccccn2)cc1	0.9	68.2*	-2.8	1	5.5	21.8
O=C(NNc1nc2cc3c(cc2s1)OCO3)c1cccc(F)c1	1.1	7.1	x	1.1	22.7	55.3*
O=C(c1cc(Cl)ccc1[N+](=O)[O-])N1CCc2ccccc2C1	0.9	1.4	x	0.9	-3.6	-6.1
CN1[C@@H](CC(=O)c2ccccc2)CCC[C@H]1C[C@H](O)c1ccccc1	1.2	-3.7	6.0	1.3	13.3	88.5*
COc1cc(/C=C2\CC/C(=C\c3cc(OC)c(OC)c(OC)c3)C2=O)cc(OC)c1OC	0.9	-24.3	-18.1	1	1.2	96.0*
CCc1nc(SCC(=O)c2cccc([N+](=O)[O-])c2)n[nH]1	1	-15.6	-3.2	1	3.5	61.4*
O=C(NC(C(=O)N/N=C/c1c2ccccc2cc2ccccc12)c1n[nH]c(=O)c2ccccc12)c1ccccc1 (centres undefined)	0.9	-6.0	x	0.9	-171.4	92.5*
COc1cccc(C(=O)Nc2nc3ccccc3[nH]2)c1	1	20.7	-8.4	0.9	12.0	28.8
CCCCCCc1cc2cc(C(=O)OCC)c(=O)oc2cc1O	x	x	-9.2	x	-332.1	x
CCN(CC)c1ccc(/C=N/Nc2nc3ccccc3[nH]2)c(O)c1	0.8	-9.9	-4.2	0.7	-6.3	100.3*
Cc1ccccc1OCC(=O)N/N=C/c1ccc(Sc2nc3ccccc3s2)o1	0.9	41.7	-0.5	0.9	-173.6	6.8
CCOC(=O)C(=Cc1c[nH]c2ccc(S(=O)(=O)N(C)C)cc12)C(=O)OCC	x	x	22.8	x	1.4	x
CCOc1cc(NC(=O)c2cccs2)c(OCC)cc1NC(=O)CCC(=O)NCC1CCCO1 (centres undefined)	1	15.2	5.7	1	41.5	-3.3
